{"source": "paper PMC5397363", "about": "(Molecular microbiology, 2017)", "key": {"Prp [1]": {"biological_target": "T1, Prp (Staphylococcus aureus, UniProt Q2FXS9)", "T1 sequence (Q2FXS9 whole entry)": "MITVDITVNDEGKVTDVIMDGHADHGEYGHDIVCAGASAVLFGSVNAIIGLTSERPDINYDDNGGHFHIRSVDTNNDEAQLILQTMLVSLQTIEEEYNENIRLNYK", "assay": "Fluorogenic peptide cleavage assay, Michaelis-Menten kinetics of wild-type Prp", "type": "biochemical", "conditions": "pH 7.0"}, "Prp [2]": {"biological_target": "T1, Prp", "assay": "Reaction of Prp with Ellman's reagent under non-denaturing conditions"}, "Prp [3]": {"biological_target": "T1, Prp", "assay": "Inhibition of Prp by chloromethylketone-containing substrate peptide", "type": "biochemical", "how_it_was_run": "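Recombinant S. aureus Prp was purified on Ni-NTA, with the His6-SUMO tag removed by Ulp1. It was tested in a fluorogenic peptide cleavage assay in 50 mM sodium phosphate pH 7.0 with 1.5 mM DTT, 2.35 mM EDTA and 2.53% DMSO (final). Fluorescence (ex 325/em 414 nm) was read every 8 s for 10 min at ambient temperature. Percent inhibition was taken from initial velocities relative to a no-inhibitor control.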"}}, "note": "“And” between values parts separate entries of the source, which are not always exact repeats. Identical values can stand only once. * marks the point of attachment. CH2Cl = ClC*"}
{"compound": "2-aminobenzoic acid-KLNLQFFASKK-dinitrophenol [fluorogenic substrate]", "values": [{"measurement": "turnover number (kcat)", "setting": "Prp [1]; ET constrained to 42.765 nM active sites (2 per dimer)", "result": "0.0458 ± 0.0014 s⁻¹ and 0.05 ± 0.00 s⁻¹"}, {"measurement": "specificity constant (kcat/Km)", "setting": "Prp [1]", "result": "251100 ± 39300 M⁻¹ s⁻¹ and 250000 ± 40000 M⁻¹ s⁻¹"}]}
{"compound": "O=C(O)c1cc(SSc2ccc([N+](=O)[O-])c(C(=O)O)c2)ccc1[N+](=O)[O-]", "note": "[Ellman’s reagent, 5,5′-dithiobis(2-nitrobenzoic acid)]", "values": [{"measurement": "reaction with Prp (qualitative)", "setting": "Prp [2]", "result": "readily reacts"}]}
{"compound": "Ac-KLNLQFF-CH2Cl", "values": [{"measurement": "inhibition of Prp (qualitative)", "setting": "Prp [3]", "result": "inhibited"}]}
